{
  "source": "paper PMC4928098",
  "about": "(NeuroImage, 2016)",
  "key": {"P-gp (ABCB1)": {"molecular_target": "P-gp (ABCB1) (Homo sapiens, UniProt P08183)", "sequence (P08183 whole entry)": "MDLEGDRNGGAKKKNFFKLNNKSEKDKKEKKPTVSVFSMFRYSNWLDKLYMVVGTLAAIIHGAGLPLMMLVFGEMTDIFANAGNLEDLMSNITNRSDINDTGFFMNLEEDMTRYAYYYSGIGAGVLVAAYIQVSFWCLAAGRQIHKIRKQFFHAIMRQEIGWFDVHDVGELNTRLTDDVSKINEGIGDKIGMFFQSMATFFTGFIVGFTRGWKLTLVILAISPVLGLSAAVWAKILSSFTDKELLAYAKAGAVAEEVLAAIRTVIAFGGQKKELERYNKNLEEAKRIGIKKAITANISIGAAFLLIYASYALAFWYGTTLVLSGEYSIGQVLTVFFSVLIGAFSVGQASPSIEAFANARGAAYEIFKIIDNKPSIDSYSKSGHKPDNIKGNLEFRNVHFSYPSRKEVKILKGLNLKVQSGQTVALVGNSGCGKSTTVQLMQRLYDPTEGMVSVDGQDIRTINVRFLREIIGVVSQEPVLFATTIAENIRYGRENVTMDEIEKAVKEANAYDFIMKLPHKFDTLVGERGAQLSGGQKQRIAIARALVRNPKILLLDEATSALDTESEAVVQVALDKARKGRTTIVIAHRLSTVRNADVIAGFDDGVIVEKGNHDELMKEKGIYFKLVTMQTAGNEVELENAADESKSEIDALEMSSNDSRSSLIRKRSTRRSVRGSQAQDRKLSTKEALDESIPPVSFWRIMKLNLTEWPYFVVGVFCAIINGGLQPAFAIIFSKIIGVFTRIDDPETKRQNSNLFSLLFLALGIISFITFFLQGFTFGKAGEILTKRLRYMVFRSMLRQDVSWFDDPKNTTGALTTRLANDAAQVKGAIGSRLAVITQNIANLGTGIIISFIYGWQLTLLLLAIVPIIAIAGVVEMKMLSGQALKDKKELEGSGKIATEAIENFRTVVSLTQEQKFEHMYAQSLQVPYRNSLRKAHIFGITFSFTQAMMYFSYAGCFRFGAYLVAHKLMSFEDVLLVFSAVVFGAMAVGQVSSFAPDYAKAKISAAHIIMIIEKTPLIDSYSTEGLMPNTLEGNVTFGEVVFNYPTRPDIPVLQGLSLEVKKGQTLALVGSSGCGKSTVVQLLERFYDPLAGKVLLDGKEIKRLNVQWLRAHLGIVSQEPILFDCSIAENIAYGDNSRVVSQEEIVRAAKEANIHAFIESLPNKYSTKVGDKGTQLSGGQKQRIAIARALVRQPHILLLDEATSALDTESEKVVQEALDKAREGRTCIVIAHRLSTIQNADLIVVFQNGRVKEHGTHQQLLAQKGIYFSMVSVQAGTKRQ", "assay_type": "cell-based", "conditions": "for Percent Inhibition (%) of the fluorescent substrate: P-gp, rhodamine-123 efflux, human cancer cells", "how_it_was_run": "(§1)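 Human cancer cells overexpressing a transporter, plus parental cells, were analysed by flow cytometry for efflux of a fluorescent probe: rhodamine-123 for P-gp, mitoxantrone for BCRP, calcein-AM for MRP1. Conditions were untreated parental cells, expressing cells with a transporter-specific inhibitor, expressing cells with test compound at 20 or 50 µM, and untreated expressing cells. Fluorescence was recorded on 10,000 cells and expressed as percent inhibition.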"}, "MRP1 (ABCC1)": {"molecular_target": "MRP1 (ABCC1) (Homo sapiens, UniProt P33527)", "sequence (P33527 whole entry)": "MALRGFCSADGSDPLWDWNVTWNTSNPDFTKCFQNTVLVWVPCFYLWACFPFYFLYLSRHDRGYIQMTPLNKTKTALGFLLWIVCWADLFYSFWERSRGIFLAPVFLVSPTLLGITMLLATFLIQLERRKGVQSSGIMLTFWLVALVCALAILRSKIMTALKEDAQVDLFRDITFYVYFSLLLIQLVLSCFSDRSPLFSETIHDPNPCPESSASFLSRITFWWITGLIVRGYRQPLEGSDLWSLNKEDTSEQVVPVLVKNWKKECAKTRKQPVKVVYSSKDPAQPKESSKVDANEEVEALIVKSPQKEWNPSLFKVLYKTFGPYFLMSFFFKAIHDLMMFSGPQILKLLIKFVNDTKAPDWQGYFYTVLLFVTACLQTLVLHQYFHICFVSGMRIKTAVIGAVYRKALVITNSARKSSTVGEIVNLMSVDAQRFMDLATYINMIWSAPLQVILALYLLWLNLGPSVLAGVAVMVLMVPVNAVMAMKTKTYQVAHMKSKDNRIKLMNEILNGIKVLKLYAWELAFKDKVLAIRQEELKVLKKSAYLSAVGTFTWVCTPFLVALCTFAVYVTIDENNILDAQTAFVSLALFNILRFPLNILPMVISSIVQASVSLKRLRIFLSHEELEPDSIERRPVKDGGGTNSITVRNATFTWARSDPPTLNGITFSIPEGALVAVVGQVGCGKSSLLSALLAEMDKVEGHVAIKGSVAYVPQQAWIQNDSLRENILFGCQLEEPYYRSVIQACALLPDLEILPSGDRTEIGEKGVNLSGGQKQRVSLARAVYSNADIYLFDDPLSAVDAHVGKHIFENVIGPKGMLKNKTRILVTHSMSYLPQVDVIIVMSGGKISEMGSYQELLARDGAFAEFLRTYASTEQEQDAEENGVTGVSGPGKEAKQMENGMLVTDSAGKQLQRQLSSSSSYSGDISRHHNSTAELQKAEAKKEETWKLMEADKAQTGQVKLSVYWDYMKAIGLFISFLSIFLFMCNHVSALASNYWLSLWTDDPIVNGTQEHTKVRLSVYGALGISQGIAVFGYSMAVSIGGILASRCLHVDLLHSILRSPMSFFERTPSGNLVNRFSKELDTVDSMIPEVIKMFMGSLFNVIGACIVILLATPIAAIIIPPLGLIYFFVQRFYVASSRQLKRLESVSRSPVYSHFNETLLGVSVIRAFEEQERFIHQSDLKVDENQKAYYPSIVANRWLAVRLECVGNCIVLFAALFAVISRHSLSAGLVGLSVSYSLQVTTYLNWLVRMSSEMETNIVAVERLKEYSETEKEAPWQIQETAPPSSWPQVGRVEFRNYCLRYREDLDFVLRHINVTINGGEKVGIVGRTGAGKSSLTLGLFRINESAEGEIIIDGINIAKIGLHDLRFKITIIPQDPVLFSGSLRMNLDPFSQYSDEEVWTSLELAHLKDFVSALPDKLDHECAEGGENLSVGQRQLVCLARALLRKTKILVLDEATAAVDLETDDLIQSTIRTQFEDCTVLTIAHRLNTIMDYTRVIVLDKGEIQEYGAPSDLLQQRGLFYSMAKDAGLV", "assay_type": "cell-based", "conditions": "for Percent Inhibition (%) of the fluorescent substrate: Mrp1, calcein-AM efflux, human cancer cells", "how_it_was_run": "as §1"}, "BCRP (ABCG2)": {"molecular_target": "T1, BCRP (ABCG2) (Homo sapiens, UniProt Q9UNQ0)", "T1 sequence (Q9UNQ0 1-655)": "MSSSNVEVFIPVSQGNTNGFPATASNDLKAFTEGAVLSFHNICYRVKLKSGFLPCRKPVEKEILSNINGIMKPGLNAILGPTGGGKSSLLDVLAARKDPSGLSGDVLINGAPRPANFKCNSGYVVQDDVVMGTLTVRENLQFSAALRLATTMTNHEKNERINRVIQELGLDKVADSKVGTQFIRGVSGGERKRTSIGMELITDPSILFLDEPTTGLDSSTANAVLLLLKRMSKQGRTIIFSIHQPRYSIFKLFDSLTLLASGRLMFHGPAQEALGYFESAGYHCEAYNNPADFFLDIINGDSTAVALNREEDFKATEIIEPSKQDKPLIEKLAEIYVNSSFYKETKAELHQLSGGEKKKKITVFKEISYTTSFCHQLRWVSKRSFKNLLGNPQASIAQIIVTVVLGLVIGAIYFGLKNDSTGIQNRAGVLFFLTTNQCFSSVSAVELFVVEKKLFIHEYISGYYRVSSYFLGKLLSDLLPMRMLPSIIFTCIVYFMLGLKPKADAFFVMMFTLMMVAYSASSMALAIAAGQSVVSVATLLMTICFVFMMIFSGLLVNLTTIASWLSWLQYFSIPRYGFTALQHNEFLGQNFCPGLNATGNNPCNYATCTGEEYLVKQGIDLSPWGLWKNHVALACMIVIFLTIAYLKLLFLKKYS", "assay_type": "cell-based", "conditions": "for Percent Inhibition (%) of the fluorescent substrate: BCRP, mitoxantrone efflux, human cancer cells", "how_it_was_run": "as §1"}, "P-gp [1]": {"molecular_target": "P-gp (Mus musculus, UniProt P21447)", "assay": "Ex vivo brain to plasma ratio of parent radioligand in P-gp knockout mice", "conditions": "P-gp KO mice, 30 min after iv injection, n=3", "how_it_was_run": "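Wild-type, P-gp KO, BCRP KO and P-gp/BCRP KO mice (n=3 per group, 25.3 ± 1.2 g) were anesthetised with 1.5% isoflurane in oxygen. Radioligand (166 ± 49 µCi; 826 ± 205 mCi/µmol) was given iv via tail-vein cannula. At 30 min, blood was taken by cardiac puncture and brain excised. Parent was quantified by reversed-phase radio-HPLC with γ-counting. Brain/plasma parent ratios were compared across groups (mean ± SEM).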"}, "P-gp [2]": {"molecular_target": "P-gp (Homo sapiens, UniProt P08183)", "sequence (P08183 whole entry, the tested form may be a part)": "as the sequence (P08183 whole entry) above", "assay": "Human PET imaging at baseline and during tariquidar infusion", "assay_type": "in vivo", "how_it_was_run": "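Radioligand was given as a 376 ± 8 MBq bolus, followed by a 2-h dynamic PET with arterial sampling and HPLC metabolite separation. VT came from a three-tissue model including the acid metabolite, in six central regions. Paired one-tailed t-test.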"}, "[3]": {"conditions": "humans, ref Ryu et al., 2007, cited from earlier work"}, "P-gp [4]": {"system": "P-gp", "conditions": "rats pretreated with tariquidar; ref Choi et al., 2016; cited from earlier work"}},
  "note": "Read-outs that look alike come from different tables or passages of the source.",
  "data": [
    {"compound": "COc1ccccc1N1CCN(CCN(C(=O)C2CCC(F)CC2)c2ccccn2)CC1", "note": "(stereo not shown) [FCWAY]", "values": [
      {"measurement": "Percent Inhibition (%) of the fluorescent substrate", "setting": "P-gp (ABCB1); 20 uM", "result": 0.8, "unit": "%"},
      {"measurement": "Percent Inhibition (%) of the fluorescent substrate", "setting": "P-gp (ABCB1); 50 uM", "result": 4.0, "unit": "%"},
      {"measurement": "Substrate status for transporter (in vitro substrate inhibition)", "setting": "P-gp (ABCB1); P-gp overexpressing human cancer cells", "result": "weak substrate"},
      {"measurement": "Percent Inhibition (%) of the fluorescent substrate", "setting": "MRP1 (ABCC1); 20 uM", "result": 3.1, "unit": "%"},
      {"measurement": "Percent Inhibition (%) of the fluorescent substrate", "setting": "MRP1 (ABCC1); 50 uM", "result": 5.4, "unit": "%"},
      {"measurement": "Substrate status for transporter (in vitro substrate inhibition)", "setting": "MRP1 (ABCC1); MRP1 overexpressing human cancer cells", "result": "weak substrate"},
      {"measurement": "Percent Inhibition (%) of the fluorescent substrate", "setting": "BCRP (ABCG2); 20 uM", "result": 6.8, "unit": "%"},
      {"measurement": "Percent Inhibition (%) of the fluorescent substrate", "setting": "BCRP (ABCG2); 50 uM", "result": 8.6, "unit": "%"},
      {"measurement": "Substrate status for transporter (in vitro substrate inhibition)", "setting": "BCRP (ABCG2); BCRP overexpressing human cancer cells", "result": "weak substrate"}
    ]},
    {"compound": "COc1ccccc1N1CCN(CCN(C(=O)c2ccc(F)cc2)c2ccccn2)CC1", "note": "[MPPF, reference compound]", "values": [
      {"measurement": "Percent Inhibition (%) of the fluorescent substrate", "setting": "MRP1 (ABCC1); 20 uM", "result": 13.1, "unit": "%"},
      {"measurement": "Percent Inhibition (%) of the fluorescent substrate", "setting": "MRP1 (ABCC1); 50 uM", "result": 19.9, "unit": "%"}
    ]},
    {"compound": "COc1ccccc1N1CCN(CCN(C(=O)C2CCC([18F])CC2)c2ccccn2)CC1", "note": "(stereo not shown) [^18F-FCWAY]", "values": [
      {"measurement": "Brain uptake (brain to plasma ratio) in comparison to wild type mice", "setting": "P-gp [1]", "result": "increased"},
      {"measurement": "Peak brain radioactivity uptake", "setting": "P-gp [2]; baseline, after bolus injection, healthy subjects", "result": "around 3 SUV"},
      {"measurement": "Change of non-displaceable binding potential (BPND) after tariquidar", "setting": "P-gp [2]; i.v. tariquidar treatment, n=8", "result": "changed insignificantly"},
      {"measurement": "Increase in mean distribution volume (VT) with tariquidar treatment", "setting": "P-gp [2]; tariquidar 2 or 4 mg/kg iv infusion, six brain regions, n=8", "result": "60–100%"},
      {"measurement": "Time of peak uptake in brain", "setting": "[3]; with disulfiram administration", "result": "five to seven"},
      {"measurement": "Time of peak in brain after injection", "setting": "[3]; without disulfiram", "result": "one to three"}
    ]},
    {"compound": "O=C(O)[C@H]1CC[C@H]([18F])CC1", "note": "[^18F-FC]", "values": [
      {"measurement": "Estimated concentration in brain as percent of that of the parent radioligand", "setting": "P-gp [2]; during most of the scan, radiometabolite", "result": "2–3%"},
      {"measurement": "Concentration in brain compared to the total radioactivity", "setting": "P-gp [2]; estimated by compartmental modeling, radiometabolite", "result": "~ 5%"}
    ]},
    {"compound": "COc1ccccc1N1CCN(CCN(C(=O)C2CCC(C[18F])CC2)c2ccccn2)CC1", "note": "(stereo not shown) [^18F-Mefway]", "values": [
      {"measurement": "Increase of brain uptake after tariquidar pretreatment", "setting": "P-gp [4]", "result": 1.6, "unit": "fold"}
    ]},
    {"compound": "CNC(=O)C(CCN1CCC(O)(c2ccc(Cl)cc2)CC1)(c1ccccc1)c1ccccc1", "note": "[dLop, desmethyl-loperamide, reference compound]", "values": [
      {"measurement": "Percent Inhibition (%) of the fluorescent substrate", "setting": "P-gp (ABCB1); 20 uM", "result": 10.0, "unit": "%"},
      {"measurement": "Percent Inhibition (%) of the fluorescent substrate", "setting": "P-gp (ABCB1); 50 uM", "result": 25.0, "unit": "%"}
    ]}
  ]
}
